Structures are written as SMILES.

Experiment [1] has as its target T1, Androgen receptor (Mus musculus) (UniProt P19091).
T1 sequence (whole entry): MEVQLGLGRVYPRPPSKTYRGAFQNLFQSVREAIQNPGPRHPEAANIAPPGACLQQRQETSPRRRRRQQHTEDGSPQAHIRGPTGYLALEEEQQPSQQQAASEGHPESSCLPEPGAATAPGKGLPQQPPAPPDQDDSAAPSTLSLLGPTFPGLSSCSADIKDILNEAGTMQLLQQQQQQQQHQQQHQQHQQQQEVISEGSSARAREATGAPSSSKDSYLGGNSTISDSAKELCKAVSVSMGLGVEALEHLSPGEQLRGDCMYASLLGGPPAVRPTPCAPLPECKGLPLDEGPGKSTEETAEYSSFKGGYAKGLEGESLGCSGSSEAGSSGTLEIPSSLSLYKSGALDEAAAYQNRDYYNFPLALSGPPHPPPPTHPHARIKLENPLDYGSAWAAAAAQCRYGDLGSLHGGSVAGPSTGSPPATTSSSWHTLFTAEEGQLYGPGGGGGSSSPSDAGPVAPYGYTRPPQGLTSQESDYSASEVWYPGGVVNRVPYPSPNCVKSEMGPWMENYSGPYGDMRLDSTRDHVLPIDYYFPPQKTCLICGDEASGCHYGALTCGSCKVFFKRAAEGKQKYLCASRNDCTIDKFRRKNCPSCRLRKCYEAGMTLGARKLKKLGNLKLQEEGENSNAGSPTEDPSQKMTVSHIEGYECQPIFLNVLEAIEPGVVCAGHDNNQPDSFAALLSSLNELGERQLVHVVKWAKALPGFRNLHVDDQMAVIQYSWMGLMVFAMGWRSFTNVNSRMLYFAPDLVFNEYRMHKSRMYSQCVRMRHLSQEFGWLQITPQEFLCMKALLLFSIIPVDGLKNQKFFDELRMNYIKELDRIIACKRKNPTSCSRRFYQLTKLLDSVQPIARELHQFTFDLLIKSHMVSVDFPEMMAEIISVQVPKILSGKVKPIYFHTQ
In words: Relative effect on seminal vesicle weight in adult and castrated mice at 100 ug dose. Format: functional, tissue-based. The gist of the method:
(§1)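 Adult male mice, 23–25 g, six per group, were used intact or castrated via the scrotal route under ether 5 days before the test. Castrates received 0.3 mg testosterone propionate daily. Compounds were injected daily in olive oil for nine days. Seminal vesicles were taken 24 h later, fixed in Bouin solution, dried overnight at 100 °C and weighed. Result is organ mg/body g ×100; % inhibition = [1 − treated/control] × 100.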

In experiment [2] the target is T2, Estrogen receptor (Mus musculus) (UniProt O08537+P19785). In words: Inhibition of 0.4 ug estrone-stimulated uterine growth in mice at 125 ug subcutaneous dose; p<0.01. Format: functional. The gist of the method: (§2)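 Immature 20-day-old female NMRI mice received sc injections on three consecutive days. Each injection held 0.4 µg estrone plus the compound in PEG/saline 1:1. […] Significance was tested by Mann-Whitney U test.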
T2 sequence (O08537 whole entry, looked up): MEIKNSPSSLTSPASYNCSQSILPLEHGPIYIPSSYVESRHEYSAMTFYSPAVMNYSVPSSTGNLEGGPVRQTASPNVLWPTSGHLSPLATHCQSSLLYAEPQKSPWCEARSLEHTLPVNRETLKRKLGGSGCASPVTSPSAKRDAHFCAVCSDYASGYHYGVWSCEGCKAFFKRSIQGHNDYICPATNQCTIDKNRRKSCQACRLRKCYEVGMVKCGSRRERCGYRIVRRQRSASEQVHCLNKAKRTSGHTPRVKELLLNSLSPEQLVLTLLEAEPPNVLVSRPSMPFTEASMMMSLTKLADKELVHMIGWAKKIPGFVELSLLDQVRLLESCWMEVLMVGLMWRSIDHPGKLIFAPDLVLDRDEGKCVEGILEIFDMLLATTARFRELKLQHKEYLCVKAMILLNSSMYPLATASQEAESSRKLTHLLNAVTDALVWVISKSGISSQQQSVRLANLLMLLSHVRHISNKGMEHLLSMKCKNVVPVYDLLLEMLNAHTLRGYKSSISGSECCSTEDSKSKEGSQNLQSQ
T2 sequence (P19785 whole entry, looked up): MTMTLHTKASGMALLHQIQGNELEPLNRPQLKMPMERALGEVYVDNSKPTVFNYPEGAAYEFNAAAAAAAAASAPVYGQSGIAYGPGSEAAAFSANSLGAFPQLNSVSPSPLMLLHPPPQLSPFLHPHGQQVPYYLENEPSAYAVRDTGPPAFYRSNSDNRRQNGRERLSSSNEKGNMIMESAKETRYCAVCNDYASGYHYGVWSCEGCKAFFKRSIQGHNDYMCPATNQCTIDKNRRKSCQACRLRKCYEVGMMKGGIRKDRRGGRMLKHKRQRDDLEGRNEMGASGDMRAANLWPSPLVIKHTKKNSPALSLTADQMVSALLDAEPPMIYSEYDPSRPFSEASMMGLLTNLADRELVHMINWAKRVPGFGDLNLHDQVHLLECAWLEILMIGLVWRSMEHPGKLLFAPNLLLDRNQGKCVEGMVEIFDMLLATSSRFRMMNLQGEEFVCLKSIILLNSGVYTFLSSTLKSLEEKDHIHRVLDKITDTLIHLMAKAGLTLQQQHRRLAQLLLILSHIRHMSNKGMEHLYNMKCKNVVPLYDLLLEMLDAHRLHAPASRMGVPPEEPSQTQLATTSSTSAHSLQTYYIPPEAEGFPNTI

In experiment [3] the test system is MCF7. In words: Effect on hormone-dependent MCF-7 human breast cancer cell proliferation at 1x10E-7M. Format: functional. The gist of the method: (§3)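 Cells were plated at about 2 × 10⁴ per well in six-well dishes. MCF-7 cells were grown in modified improved MEM with 5% NCS, switched to charcoal-treated NCS two weeks before the test, and exposed for 5 days with a re-dose on day 4. MDA-MB 231 cells were grown in McCoy 5a with 10% NCS and exposed for 2 days. Compounds were given 1 day after plating in 0.1% DMSO, with DMSO-matched controls. Read-out was cell number as % T/C, mean of three experiments with six dishes.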

Experiment [4] addresses T2, Estrogen receptor (Mus musculus). In words: Estrogenic activity in uterotrophic assay in immature mice at 2 ug subcutaneous dose. Format: functional. The gist of the method:
(§4)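 Immature female NMRI mice, 20 days old, in groups of 6-10, were dosed sc once daily for three consecutive days. Compounds were given in PEG/0.9% saline 1:1; vehicle controls were included. Animals were killed 24 h after the last dose. Uteri were fixed in Bouin solution and the effect was taken as uterine dry weight (mg)/body weight (g) ×100, given as mean ± SD.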

For experiment [5] the target is unchanged. Briefly: Estrogenic activity in uterotrophic assay in immature mice at 250 ug subcutaneous dose. Format: functional. The gist of the method: as §4
Experiment [6] shares this target. In words: Estrogenic activity in uterotrophic assay in immature mice at 50.0 ug subcutaneous dose. Format: functional. The procedure, abridged:
as §4

Experiment [7] has as its system MDA-MB-231. Briefly: Effect on [3H]-thymidine incorporation into MDA-MB 231 human breast cancer cells at 1x10E-6M. Format: functional. The procedure, abridged: (§5)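 Cells were seeded at ~2 × 10⁴ per well, treated from the next day in 0.1% DMSO, with DMSO controls. MCF-7 cells were held in charcoal-stripped NCS for 2 weeks, treated for 5 days and re-dosed on day 4. MDA-MB 231 cells were grown in McCoy 5a/10% NCS and treated for 2 days. At the end, 1 µCi [³H]thymidine per well was added for 2 h. Result is % T/C, mean of three experiments × six dishes.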

Experiment [8] has as its system MCF7. Briefly: Effect on hormone-dependent MCF-7 human breast cancer cell proliferation at 5x10E-6M. Format: functional. The gist of the method:
as §3

Experiment [9] deals with T1, Androgen receptor (Mus musculus). Briefly: Inhibition of seminal vesicle weight in intact mice at 10.0 ug.
The target in experiment [10] is T2, Estrogen receptor (Mus musculus). Briefly: Inhibition of 0.4 ug estrone-stimulated uterine growth in mice at 2 ug subcutaneous dose. Format: functional. The gist of the method:
as §2

Experiment [11] has as its system MCF7. In words: Effect on [3H]thymidine incorporation into MCF-7 human breast cancer cells at 1x10E-5 M. Format: functional. The gist of the method: as §5
For orientation: Dividing cells build labelled thymidine or BrdU into new DNA.

Experiment [12] relates to MDA-MB-231. In words: Cytostatic effect on hormone-independent MDA-MB 231 human breast cancer cell proliferation at 1x10E-5 M. Format: functional. The gist of the method: as §3
The target of experiment [13] is T1, Androgen receptor (Mus musculus). Briefly: Inhibition of testosterone-stimulated seminal vesicle growth in castrated mice supplemented with 0.3 mg of TP at 1000.0 ug. Format: functional. The procedure, abridged:
as §1

Experiment [14] addresses T2, Estrogen receptor (Mus musculus). Briefly: Inhibition of 0.4 ug estrone-stimulated uterine growth in mice at 50.0 ug subcutaneous dose; p<0.01. Format: functional. The procedure, abridged: as §2
The target is the same in experiment [15]. In words: Estrogenic activity in uterotrophic assay in immature mice at 10.0 ug subcutaneous dose. Format: functional. The procedure, abridged: as §4
In experiment [16] the target is T3, Androgen Receptor (Bos taurus) (UniProt Q5EM59).
T3 sequence (whole entry): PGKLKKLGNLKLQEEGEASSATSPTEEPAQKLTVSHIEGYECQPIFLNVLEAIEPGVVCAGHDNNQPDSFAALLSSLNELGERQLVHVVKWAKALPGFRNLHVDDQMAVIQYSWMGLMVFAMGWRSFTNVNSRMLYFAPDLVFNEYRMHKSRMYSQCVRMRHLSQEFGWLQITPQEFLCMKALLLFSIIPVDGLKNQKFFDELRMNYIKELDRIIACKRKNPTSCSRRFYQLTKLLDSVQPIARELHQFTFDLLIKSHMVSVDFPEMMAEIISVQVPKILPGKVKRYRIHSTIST
In words: Relative binding affinity(RBA) for 50% displacement of [3H]mibolerone from Androgen receptor compared to testorone. The gist of the method:
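Receptor source was calf uterine cytosol (105000g supernatant, 3 mg/mL protein in assay). Buffers were Tris/EDTA pH 7.4, with NaN₃ for ER, molybdate/glycerol for AR, and sucrose for PR. Tracers were 1 nM [³H]estradiol, [³H]mibolerone or [³H]Org 2058. Incubation was at 0–4 °C for 16 h (ER) or 2 h (AR, PR), with 4–6 competitor concentrations. Nonspecific binding used 2 µM of the unlabeled hormone. Separation was by dextran-coated charcoal. RBA is the ratio of IC50 values for hormone and compound ×100, mean of two triplicate experiments.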
For orientation: Loss of bound radioactivity is the signal in a displacement assay; it reports binding, not function.

With `CCC1Cc2cc(OC(C)=O)ccc2-c2cc3cc(OC(C)=O)ccc3n21` (stereo unspecified), the Relative seminal vesicle weight in experiment [1] worked out at 54.5. Moreover, the inhibition in experiment [2] was found to be 42%; in experiment [9], 22%; in experiment [10] it was 7.2%; in experiment [13], 17%; in experiment [14], 25.9%. Further, the T/C amounted to 80% in the experiment on MCF7 [3]; 45% in the experiment on MDA-MB-231 [7]; 10% in the experiment with MCF7 [8]; 2% in the experiment on MCF7 [11]; 4% with MDA-MB-231 [12]. Also, the Effect in [4] was 52.3; in experiment [5], 53.4; in [6], 45.7; in experiment [15] it was 51. This compound also returned an RBA in experiment [16] of 0.23.

Usually inhibition stands for the relative decrease from the control value, in per cent. A low value points to a weak effect. Usually T/C stands for the ratio of treated to control.
